Results as given in publication PMC11579016 (Oncogenesis, 2024).

Experiments:
thrombin = thrombin (Homo sapiens, UniProt P00734); experiment: Cleavage assay of SAPE-labeled ADAM9 bacteria with thrombin; type: biochemical; settings: 75 nM thrombin, 3 h, FACS
Procedure, shortened: (§1)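 ADAM9 substrate-displaying bacteria were subcultured 1:100 in LB for 45 min at 37 °C, induced with 0.04% arabinose for 1 h, then labeled with SAPE (final […]) for 1 h. 10^7 bacteria were incubated for 3 h with thrombin (final 75 nM) or dilutions of sonicated PANC-1 lysate, with PBS or reaction buffer as controls. After two PBS washes, SAPE-positive bacteria were counted by flow cytometry, with unlabeled bacteria as the negative control.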

rMMP9 = rMMP9 (Homo sapiens, UniProt P14780); experiment: Cleavage assay of SAPE-labeled ADAM9 bacteria with rMMP9, alone or with S3304; type: biochemical; settings: 200 nM rMMP9, 3 h, FACS
PANC-1 lysate = experiment: Cleavage assay of SAPE-labeled ADAM9 bacteria with PANC-1 lysate; type: biochemical, human; settings: highest PANC-1 lysate concentration, 3 h, FACS; dose-dependent
Procedure, shortened: as §1

Chain of rMMP9 (P14780 94-707, species assumed): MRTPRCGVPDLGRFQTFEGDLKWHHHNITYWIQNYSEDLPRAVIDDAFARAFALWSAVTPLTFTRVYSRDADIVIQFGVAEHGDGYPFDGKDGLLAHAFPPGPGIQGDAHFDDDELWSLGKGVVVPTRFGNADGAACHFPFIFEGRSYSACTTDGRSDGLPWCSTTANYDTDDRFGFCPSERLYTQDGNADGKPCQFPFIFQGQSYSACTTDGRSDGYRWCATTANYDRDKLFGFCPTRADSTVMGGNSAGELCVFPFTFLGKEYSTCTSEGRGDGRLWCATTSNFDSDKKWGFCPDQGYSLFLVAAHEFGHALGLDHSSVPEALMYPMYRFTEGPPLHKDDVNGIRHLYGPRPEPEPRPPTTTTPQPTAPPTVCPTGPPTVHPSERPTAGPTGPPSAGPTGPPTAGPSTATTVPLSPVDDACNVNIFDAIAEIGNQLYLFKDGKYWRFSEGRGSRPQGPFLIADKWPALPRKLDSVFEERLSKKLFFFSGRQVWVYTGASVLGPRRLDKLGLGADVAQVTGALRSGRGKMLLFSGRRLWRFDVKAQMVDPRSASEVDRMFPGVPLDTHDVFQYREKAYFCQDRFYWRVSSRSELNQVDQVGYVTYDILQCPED

## PLAQAVRSSK [ADAM9 substrate]
thrombin
  effect on fluorescence of SAPE-labeled ADAM9 bacteria: did not reduce fluorescence
rMMP9
  effect on SAPE-positivity of ADAM9 bacteria: greatly reduced SAPE-positivity
PANC-1 lysate
  ADAM9 substrate cleavage by PANC-1 lysate (loss of SAPE-positive bacteria): near-complete
